# Experimental data: PMC4429801 (Journal of nuclear medicine : official publication, Society …, 2009)
# Assays:
# rats = conditions: 2.3 mmol/kg; cited from earlier work
# [1] = Octanol–water partition coefficient study; format: physicochemical; conditions: 1-octanol/phosphate-buffered saline
# Outline: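 The 18F test compound (20 µL, ~10–20 µCi in saline) was added to 5 mL each of 1-octanol and phosphate-buffered saline at pH 6.4, 7.0, 7.4 or 8.4. The mixture was vortexed 1 min and centrifuged 5 min.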
# CWR22rv1 xenografts [2] = assay: Small-animal PET 1 h after tail vein injection; format: in vivo, mice; conditions: 1 h after administration via tail vein
# Outline: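 CWR22rv1-xenografted nude mice, not fasted, received 11.1 MBq (300 µCi) of the 18F test compound by tail vein. They were held under 2% isoflurane in oxygen (2 L/min) and scanned on a small-animal PET at 1 h for 5 min, using a 350–700 keV window and 6 ns coincidence window. Images were corrected for nonuniformity, dead time and decay, but not for attenuation, scatter or partial volume. %ID/g came from a phantom-derived calibration factor.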
# CWR22rv1 xenografts [3] = assay: Single-isotope in vivo biodistribution; set-up: species or system mice; conditions: for Tumor uptake of the tracer: tail vein, nude mice
# Outline: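 Nude mice (20–25 g) carried CWR22rv1 tumours grown from 5 × 10^6 cells in medium/Matrigel, injected s.c. at the right forelimb. They received 3.7–5.5 MBq (100–150 µCi) of the 18F test compound in 200 µL saline by tail vein; dose per animal came from syringe readings before and after injection. Organs were harvested at 1, 2, 3 and 4 h and γ-counted (400–600 keV, decay-corrected) for %ID/g and tumour-to-organ ratios; n = 3 per time point, mean ± SD.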
# CWR22rv1 tumors = assay: Dual-isotope comparative biodistribution; format: in vivo, mice; conditions: 1 h after simultaneous tail vein injection
# Outline: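 Nude mice bearing subcutaneous CWR22rv1 xenografts received, by tail vein, 200 µL saline containing 3.7 MBq of the 18F test compound and about 0.0037 MBq 14C-acetate, and were euthanized 1 h later. 18F was γ-counted (400–600 keV, decay-corrected). Samples were then solubilised and held 1 d at 4°C, and 14C was read by liquid scintillation with external-standard quench correction. %ID/g = activity/decay-corrected injected activity/organ weight; n = 4, mean ± SD.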
smiles,measurement,setting,value
CC(F)C(=O)O (stereo not shown) [FPA],Acute toxicity,rats,no acute toxicity
"CC([18F])C(=O)O (stereo not shown) [^18F-FPA, 2-^18F-fluoropropionic acid]",logP,[1]; pH 6.4,−2.89 ± 0.02
same,logP,[1]; pH 7.0,−3.08 ± 0.04
same,logP,[1]; pH 7.4,−2.97 ± 0.13
same,logP,[1]; pH 8.4,−3.07 ± 0.03
same,Uptake in the brain (PET),CWR22rv1 xenografts [2],4.6 %ID/g
same,Uptake in the heart (PET),CWR22rv1 xenografts [2],4.0 %ID/g
same,Uptake in the tumor (PET),CWR22rv1 xenografts [2]; CWR22rv1 tumor,4.4 %ID/g
same,"Tumor-to-organ ratio, heart","CWR22rv1 xenografts [3]; 1, 2, 3, and 4 h after injection",around 0.95
same,Tumor uptake of the tracer,CWR22rv1 xenografts [3]; 1 h after injection,5.52 ± 0.35 %ID/g
same,Tumor uptake of the tracer,CWR22rv1 xenografts [3]; 2 h after injection,5.53 ± 0.42 %ID/g
same,Tumor uptake of the tracer,CWR22rv1 xenografts [3]; 3 h after injection,5.74 ± 0.54 %ID/g
same,Tumor uptake of the tracer,CWR22rv1 xenografts [3]; 4 h after injection,5.34 ± 0.19 %ID/g
same,Defluorination in vivo,"CWR22rv1 xenografts [3]; PET and biodistribution studies, low bone uptake",no evidence of defluorination
same,"Tumor-to-organ ratio, Blood",CWR22rv1 tumors,1.03
same,"Tumor-to-organ ratio, Bone",CWR22rv1 tumors,4.23
same,"Tumor-to-organ ratio, Brain",CWR22rv1 tumors,1.27
same,"Tumor-to-organ ratio, Kidneys",CWR22rv1 tumors,1.70
same,"Tumor-to-organ ratio, Large intestine",CWR22rv1 tumors,1.91
same,"Tumor-to-organ ratio, Liver",CWR22rv1 tumors,1.26
same,"Tumor-to-organ ratio, Lungs",CWR22rv1 tumors,1.77
same,"Tumor-to-organ ratio, Muscle",CWR22rv1 tumors,1.94
same,"Tumor-to-organ ratio, Small intestine",CWR22rv1 tumors,1.62
same,"Tumor-to-organ ratio, Spleen",CWR22rv1 tumors,1.62
same,"Tumor-to-organ ratio, Stomach",CWR22rv1 tumors,2.80
same,"Tumor-to-organ ratio, Tumor",CWR22rv1 tumors,1.00
same,"Tumor-to-organ ratio, heart",CWR22rv1 tumors,1.30
same,"%ID/g, Blood",CWR22rv1 tumors; n = 4,6.88 ± 0.64 %ID/g
same,"%ID/g, Bone",CWR22rv1 tumors; n = 4,1.68 ± 0.54 %ID/g
same,"%ID/g, Brain",CWR22rv1 tumors; n = 4,5.57 ± 0.33 %ID/g
same,"%ID/g, Heart",CWR22rv1 tumors; n = 4,5.46 ± 0.63 %ID/g
same,"%ID/g, Kidneys",CWR22rv1 tumors; n = 4,4.17 ± 0.60 %ID/g
same,"%ID/g, Large intestine",CWR22rv1 tumors; n = 4,3.71 ± 1.09 %ID/g
same,"%ID/g, Liver",CWR22rv1 tumors; n = 4,5.61 ± 0.50 %ID/g
same,"%ID/g, Lungs",CWR22rv1 tumors; n = 4,4.00 ± 0.26 %ID/g
same,"%ID/g, Muscle",CWR22rv1 tumors; n = 4,3.66 ± 0.50 %ID/g
same,"%ID/g, Small intestine",CWR22rv1 tumors; n = 4,4.37 ± 1.15 %ID/g
same,"%ID/g, Spleen",CWR22rv1 tumors; n = 4,4.36 ± 0.85 %ID/g
same,"%ID/g, Stomach",CWR22rv1 tumors; n = 4,2.53 ± 1.04 %ID/g
same,"%ID/g, Tumor","CWR22rv1 tumors; CWR22rv1 tumors, n = 4",7.08 ± 0.80 %ID/g
